Test results taken from ChEMBL document CHEMBL2069278, “Novel substituted benzothiophene and thienothiophene carboxanilides and quinolones: synthesis, photochemical synthesis, DNA-binding properties, antitumor evaluation and 3D-derived QSAR analysis” (J Med Chem, 2012).
pIC50: −log10 of the molar value. The source made the active and inactive calls. The rule behind the calls is not given here.

Assays:
[1] = tested on: Nucleic Acid; test: Binding affinity to calf thymus DNA assessed as change in melting temperature at drug/base pair ratio of 0.025 by UV-visible spectrophotometric analysis; type: nucleic-acid assay; details: Bos taurus
How it was run: (§1)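 Melting: 20 μM CT-DNA or poly(dAdT)2 alone or with compound (drug/base pair ratio 0.01−0.5) in BPE buffer (6 mM Na2HPO4, 2 mM NaH2PO4, 1 mM EDTA, pH 7.1); A260 read each minute from 20 to 100 °C at 1 °C/min; Tm from midpoint of hyperchromic transition (first-derivative plots); ΔTm = Tm[drug+DNA] − Tm[DNA alone].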

[2] = tested on: MOLT-4; test: Cytotoxicity against human MOLT4 cells after 72 hrs by MTT assay; type: functional, cell-based; details: MOLT-4, 72 h
How it was run: (§2)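 Cells seeded on day 0 at 1 × 10^4 to 3 × 10^4 cells/mL (adherent lines in DMEM, MOLT-4 in suspension in RPMI, 10% FBS, 37 °C, 5% CO2); 10-fold dilutions 10−8–10−4 M for 72 h; MTT, OD 570 nm; percentage growth versus time-zero and control; IC50 by linear regression; quadruplicate, at least two experiments.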

[3] = tested on: HCT-116; test: Cytotoxicity against human HCT116 cells after 72 hrs by MTT assay; type: functional, cell-based; details: HCT-116, 72 h; how it was run: as §2
[4] = tested on: SW-620; test: Cytotoxicity against human SW620 cells after 72 hrs by MTT assay; type: functional, cell-based; details: SW-620, 72 h; how it was run: as §2
[5] = tested on: MCF7; test: Cytotoxicity against human MCF7 cells after 72 hrs by MTT assay; type: functional, cell-based; details: MCF7, 72 h; how it was run: as §2
[6] = tested on: NCI-H460; test: Cytotoxicity against human H460 cells after 72 hrs by MTT assay; type: functional, cell-based; details: NCI-H460, 72 h; how it was run: as §2
[7] = tested on: Nucleic Acid; test: Binding affinity to calf thymus DNA assessed as change in melting temperature at drug/base pair ratio of 0.01 by UV-visible spectrophotometric analysis; type: nucleic-acid assay; details: Bos taurus; how it was run: as §1
[8] = tested on: Nucleic Acid; test: Binding affinity to radiolabeled Pvu2 DNA after 15 mins by Dnase1 footprinting assay; type: nucleic-acid assay
How it was run: (§3)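 265 bp EcoRI/PvuII pBluescript fragment, 3′-end labeled with α-[32P]dATP by Klenow. Compounds at increasing concentrations pre-equilibrated with DNA 15 min at 37 °C, then DNase I (final 0.002 unit/mL) in 20 mM NaCl, 2 mM MgCl2, 2 mM MnCl2, pH 7.3, 4 min digestion; products resolved on denaturing 8% polyacrylamide/8 M urea gel, G-track for base positions.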

[9] = target: DNA topoisomerase 2-alpha (Homo sapiens) (UniProt P11388); test: Inhibition of human topoisomerase 2-mediated DNA cleavage at 50 uM incubated for 45 mins followed by enzyme addition measured after 30 mins by agarose gel electrophoresis
DNA topoisomerase 2-alpha (Homo sapiens), sequence (P11388 whole entry): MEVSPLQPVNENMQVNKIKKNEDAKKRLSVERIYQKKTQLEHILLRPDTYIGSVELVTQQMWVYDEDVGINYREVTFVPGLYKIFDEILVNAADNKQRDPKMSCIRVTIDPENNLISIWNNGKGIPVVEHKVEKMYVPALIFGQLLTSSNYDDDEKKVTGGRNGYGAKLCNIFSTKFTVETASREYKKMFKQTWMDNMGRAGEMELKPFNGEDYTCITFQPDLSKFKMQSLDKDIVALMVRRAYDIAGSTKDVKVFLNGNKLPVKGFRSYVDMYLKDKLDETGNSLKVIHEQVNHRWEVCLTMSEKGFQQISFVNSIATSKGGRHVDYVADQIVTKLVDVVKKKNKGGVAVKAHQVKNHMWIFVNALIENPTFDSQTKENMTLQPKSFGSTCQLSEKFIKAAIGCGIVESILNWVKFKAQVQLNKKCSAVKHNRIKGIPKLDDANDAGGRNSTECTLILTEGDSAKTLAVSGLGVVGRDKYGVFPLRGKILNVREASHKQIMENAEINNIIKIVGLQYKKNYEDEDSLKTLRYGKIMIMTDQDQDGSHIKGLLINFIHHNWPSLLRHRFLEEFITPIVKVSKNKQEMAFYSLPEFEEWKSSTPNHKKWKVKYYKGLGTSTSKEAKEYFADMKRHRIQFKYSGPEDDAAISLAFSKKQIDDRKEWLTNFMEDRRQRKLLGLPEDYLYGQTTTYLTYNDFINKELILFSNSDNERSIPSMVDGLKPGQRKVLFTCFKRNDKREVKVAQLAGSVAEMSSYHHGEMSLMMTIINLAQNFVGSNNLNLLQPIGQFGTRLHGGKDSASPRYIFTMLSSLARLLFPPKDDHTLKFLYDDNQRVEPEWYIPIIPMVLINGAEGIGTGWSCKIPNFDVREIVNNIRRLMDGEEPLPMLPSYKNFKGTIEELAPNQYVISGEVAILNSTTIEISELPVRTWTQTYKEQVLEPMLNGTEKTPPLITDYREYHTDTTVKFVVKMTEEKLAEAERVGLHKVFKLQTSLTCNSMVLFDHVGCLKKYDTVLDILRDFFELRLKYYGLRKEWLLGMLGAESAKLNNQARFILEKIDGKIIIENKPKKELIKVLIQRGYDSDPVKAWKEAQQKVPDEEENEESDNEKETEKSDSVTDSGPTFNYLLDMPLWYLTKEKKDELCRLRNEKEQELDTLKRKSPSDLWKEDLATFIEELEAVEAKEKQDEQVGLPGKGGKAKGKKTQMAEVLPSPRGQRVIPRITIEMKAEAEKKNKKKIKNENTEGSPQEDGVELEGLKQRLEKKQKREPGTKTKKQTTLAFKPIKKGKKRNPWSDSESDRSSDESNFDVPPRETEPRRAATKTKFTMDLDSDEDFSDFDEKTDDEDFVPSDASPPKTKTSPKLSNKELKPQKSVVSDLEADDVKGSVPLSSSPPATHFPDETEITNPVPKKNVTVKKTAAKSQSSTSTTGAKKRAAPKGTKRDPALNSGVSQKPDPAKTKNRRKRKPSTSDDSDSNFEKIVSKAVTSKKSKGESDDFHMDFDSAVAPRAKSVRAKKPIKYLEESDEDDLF
How it was run: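 Compounds (50 μM) incubated with 350 ng supercoiled pUC19 before topoisomerase II addition; gel quantified for percentage poisoning normalized to etoposide at the same concentration.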

[10] = tested on: Nucleic Acid; test: Binding affinity to calf thymus DNA assessed as change in melting temperature at drug/base pair ratio of 0.1 by UV-visible spectrophotometric analysis; type: nucleic-acid assay; details: Bos taurus; how it was run: as §1
[11] = tested on: Nucleic Acid; test: Binding affinity to AT rich site of Pvu2 DNA by densitometric analysis; type: nucleic-acid assay; how it was run: as §3
[12] = tested on: Nucleic Acid; test: Binding affinity to calf thymus DNA assessed as change in melting temperature at drug/base pair ratio of 0.25 by UV-visible spectrophotometric analysis; type: nucleic-acid assay; details: Bos taurus; how it was run: as §1
[13] = target: T1, DNA topoisomerase 1 (Homo sapiens) (UniProt P11387); test: Inhibition of human topoisomerase 1-mediated supercoiled pUC19 plasmid DNA relaxation at 0.5 to 2 uM incubated for 45 mins followed by enzyme addition measured after 30 mins by agarose gel electrophoresis
T1 sequence (whole entry): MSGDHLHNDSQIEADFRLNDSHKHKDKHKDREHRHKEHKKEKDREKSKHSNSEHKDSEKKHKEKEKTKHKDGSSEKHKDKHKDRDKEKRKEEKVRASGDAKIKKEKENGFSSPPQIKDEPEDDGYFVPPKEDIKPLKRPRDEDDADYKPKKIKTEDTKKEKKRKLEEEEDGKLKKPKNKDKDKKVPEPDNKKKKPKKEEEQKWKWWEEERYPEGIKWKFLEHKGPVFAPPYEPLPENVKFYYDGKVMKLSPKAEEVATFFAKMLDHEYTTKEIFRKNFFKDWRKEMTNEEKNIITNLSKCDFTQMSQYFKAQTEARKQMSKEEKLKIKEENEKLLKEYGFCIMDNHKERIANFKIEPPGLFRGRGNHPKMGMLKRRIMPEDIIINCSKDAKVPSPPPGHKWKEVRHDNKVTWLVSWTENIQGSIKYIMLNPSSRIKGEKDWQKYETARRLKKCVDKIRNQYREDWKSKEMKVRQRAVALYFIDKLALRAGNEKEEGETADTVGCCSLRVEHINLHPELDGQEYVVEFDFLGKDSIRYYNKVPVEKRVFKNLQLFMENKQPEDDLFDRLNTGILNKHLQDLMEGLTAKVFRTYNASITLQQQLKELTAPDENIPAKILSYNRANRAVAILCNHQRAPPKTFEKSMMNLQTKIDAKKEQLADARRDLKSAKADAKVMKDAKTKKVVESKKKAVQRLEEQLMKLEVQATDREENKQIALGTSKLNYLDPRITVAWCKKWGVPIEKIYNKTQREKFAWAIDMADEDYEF
How it was run: (§4)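 Graded compound concentrations preincubated with supercoiled pUC19, then 4 units human topoisomerase I, 37 °C for 45 min in relaxation buffer; stopped with 0.25% SDS and 250 μg/mL proteinase K, 30 min at 50 °C; 1% agarose gel without ethidium bromide, 2 h at 120 V in TBE, then stained with ethidium bromide.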

[14] = tested on: Nucleic Acid; test: Binding affinity to calf thymus DNA assessed as DNA intercalation at 50 uM by circular dichroism spectra analysis; type: nucleic-acid assay; details: Bos taurus
How it was run: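 CD: 50 μM compound with 200 μM CT-DNA in BPE buffer, alone or plus 10 or 100 mM NaCl; spectra 480–230 nm, 10 mm quartz cell, 20 °C; compound without DNA as control for intrinsic CD.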

[15] = target: T1, DNA topoisomerase 1 (Homo sapiens); test: Inhibition of human topoisomerase 1-mediated supercoiled pUC19 plasmid DNA relaxation at 10 uM incubated for 45 mins followed by enzyme addition measured after 30 mins by agarose gel electrophoresis; how it was run: as §4
[16] = tested on: Nucleic Acid; test: Binding affinity to Poly (dAdT)2 DNA assessed as change in melting temperature at drug/base pair ratio of 0.01 by UV-visible spectrophotometric analysis; type: nucleic-acid assay; how it was run: as §1
[17] = tested on: Nucleic Acid; test: Binding affinity to Poly (dAdT)2 DNA assessed as DNA intercalation at 20 uM by circular dichroism spectra analysis; type: nucleic-acid assay
How it was run: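 CD: compound titrated against poly(dAdT)2, or poly(dAdT)2 titrated with compound from 1 to 200 μM, in BPE buffer (pH 7.1); spectra from 480 to 230 nm in 10 mm quartz cell at 20 °C; peak position and intensity followed.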

[18] = target: T1, DNA topoisomerase 1 (Homo sapiens); test: Inhibition of human topoisomerase 1-mediated DNA cleavage at 10 uM incubated for 45 mins followed by enzyme addition measured after 30 mins by agarose gel electrophoresis
How it was run: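 Topo I cleavage run like the relaxation assay (pUC19, 4 units human topoisomerase I, 37 °C, 45 min; SDS/proteinase K stop), but samples run on 1% agarose gel containing ethidium bromide; camptothecin 20 μM as poisoning control.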

[19] = tested on: HCT-116; test: Induction of cell cycle arrest in human HCT116 cells assessed as accumulation at G1 phase at 1 to 5 uM by propidium iodide based flow cytometry; type: functional; details: TDE = time-dependent effect
How it was run: (§5)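 HCT116 cells (2 × 10^5 per well) treated after 24 h with 1 or 5 μM for 24 and 48 h; floating and attached cells pooled, fixed in 70% ethanol, stained with 50 μg/mL propidium iodide plus RNase A; 20 000 events by flow cytometry; phase percentages from DNA histograms; duplicate, repeated at least twice.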

[20] = tested on: HCT-116; test: Induction of cell cycle arrest in human HCT116 cells assessed as accumulation at G2/M phase at 1 to 5 uM by propidium iodide based flow cytometry; type: functional; details: TDE = time-dependent effect; how it was run: as §5
[21] = tested on: HCT-116; test: Induction of cell cycle arrest in human HCT116 cells assessed as accumulation at G1 phase after 24 to 48 hrs by propidium iodide based flow cytometry; type: functional; how it was run: as §5
[22] = tested on: HCT-116; test: Induction of cell cycle arrest in human HCT116 cells assessed as accumulation at G2/M phase after 24 to 48 hrs by propidium iodide based flow cytometry; type: functional; how it was run: as §5
[23] = tested on: Nucleic Acid; test: Binding affinity to calf thymus DNA assessed as change in melting temperature at drug/base pair ratio of 0.5 by UV-visible spectrophotometric analysis; type: nucleic-acid assay; details: Bos taurus; how it was run: as §1
[24] = tested on: Nucleic Acid; test: Binding affinity to Poly (dAdT)2 DNA assessed as change in melting temperature at drug/base pair ratio of 0.025 by UV-visible spectrophotometric analysis; type: nucleic-acid assay; how it was run: as §1
[25] = tested on: Nucleic Acid; test: Binding affinity to Poly (dAdT)2 DNA assessed as change in melting temperature at drug/base pair ratio of 0.05 by UV-visible spectrophotometric analysis; type: nucleic-acid assay; how it was run: as §1
[26] = tested on: Nucleic Acid; test: Binding affinity to Poly (dAdT)2 DNA assessed as change in melting temperature at drug/base pair ratio of 0.1 by UV-visible spectrophotometric analysis; type: nucleic-acid assay; how it was run: as §1
[27] = tested on: Nucleic Acid; test: Binding affinity to Poly (dAdT)2 DNA assessed as change in melting temperature at drug/base pair ratio of 0.25 by UV-visible spectrophotometric analysis; type: nucleic-acid assay; how it was run: as §1

Row | ΔTm [1] [°C] | ΔTm [7] [°C] | Activity [8] | inhibition [9] | ΔTm [10] [°C] | Activity [11] | ΔTm [12] [°C] | inhibition [13] | Structure (SMILES) | pIC50 [2] | pIC50 [3] | pIC50 [4] | pIC50 [5] | pIC50 [6] | Activity [19] | Activity [20] | Activity [21] | Activity [22] | also measured
1 | 0 | 0 | Active | Active | 15.7 | inactive | 22.4 | Active | O=c1[nH]c2ccc(C3=NCCN3)cc2c2c1sc1cc(C3=NCCN3)ccc12 | 5.52 | ≤ 5.00 | ≤ 5.00 | ≤ 5.00 | ≤ 5.00 |  |  |  |  | 
2 | 2 | 1 | Active | Active | 7.9 | Active | 23.9 |  | O=C(Nc1ccc(C2=NCCN2)cc1)c1sc2cc(C3=NCCN3)ccc2c1Cl | 5.72 | 5.77 | 5.85 | 5.82 | 5.59 | tde | tde | Dose-dependent effect | Dose-dependent effect | Activity [14]: Active; inhibition [15]: Active; ΔTm [16]: 1 °C; Activity [17]: Active; inhibition [18]: Active; ΔTm [23]: 28.4 °C; ΔTm [24]: 2 °C; ΔTm [25]: 5.9 °C; ΔTm [26]: 18.6 °C; ΔTm [27]: 27.4 °C
3 | 0.9 | 0 | Active | Active | 4.9 | inactive | 18 | Active | O=c1[nH]c2ccc(C3=NCCN3)cc2c2c1sc1ccccc12 | 6.10 | 6.05 | 6.15 | 5.85 | 5.80 | tde | tde | Dose-dependent effect | Dose-dependent effect | 
